Tested on: HEK-293T
Test: Multiplex assay against HEK293T
Format: toxicity, cell-based
Details: human
Method in brief: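 At seeding, live cells were stained with Hoechst33342, BioTracker Green Microtubule Cytoskeleton Dye, MitoTracker Red and Annexin V Alexa Fluor 680. After compound addition they were imaged on a CQ1 microscope at 37°C and 5% CO2, and CellPathfinder machine-learning gating sorted them into Hoechst high-intensity objects or normal cells, with normal cells further split into healthy, pyknosed or fragmented nuclei and pyknosed cells into mitotic or apoptotic. Tubulin, mitochondrial-mass and membrane-permeability phenotypes are given as per cents of cells with healthy nuclei.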

[1] = 12 h, 1 µM, compound concentration 1 uM, replicate 1
[2] = 12 h, 1 µM, compound concentration 1 uM, replicate 2
[3] = 12 h, 10 µM, compound concentration 10 uM, replicate 1
[4] = 12 h, 10 µM, compound concentration 10 uM, replicate 2
[5] = 24 h, 1 µM, compound concentration 1 uM, replicate 1
[6] = 24 h, 1 µM, compound concentration 1 uM, replicate 2
[7] = 24 h, 10 µM, compound concentration 10 uM, replicate 1
[8] = 24 h, 10 µM, compound concentration 10 uM, replicate 2
[9] = 48 h, 1 µM, compound concentration 1 uM, replicate 1
[10] = 48 h, 1 µM, compound concentration 1 uM, replicate 2
[11] = 48 h, 10 µM, compound concentration 10 uM, replicate 1
[12] = 48 h, 10 µM, compound concentration 10 uM, replicate 2

CC(=O)Nc1cccc2c1c(Sc1ccc(Cl)cc1)c(C)n2CC(=O)O [AZD1981]
Population Apoptotic (%) [1]: 37%
Population Fragmented Nuclei (%) [1]: 6%
Population Healthy Nuclei (%) [1]: 81%
Population Hoechst High Intensity Objects (%) [1]: 6%
Population Membrane Permeable-Phenotype (%) [1]: 0%
Population Mitochondria Different-Phenotype (%) [1]: 46%
Population Mitotic Cells (%) [1]: 62%
Population Normal (%) [1]: 93%
Population Pyknosed Nuclei (%) [1]: 11%
Population Tubulin-Different-Phenotype (%) [1]: 28%
Total Cell Count [1]: 405
Population Apoptotic (%) [2]: 60%
Population Fragmented Nuclei (%) [2]: 5%
Population Healthy Nuclei (%) [2]: 80%
Population Hoechst High Intensity Objects (%) [2]: 8%
Population Mitochondria Different-Phenotype (%) [2]: 57%
Population Mitotic Cells (%) [2]: 40%
Population Normal (%) [2]: 91%
Population Pyknosed Nuclei (%) [2]: 13%
Population Tubulin-Different-Phenotype (%) [2]: 18%
Total Cell Count [2]: 314
Population Apoptotic (%) [3]: 38%
Population Fragmented Nuclei (%) [3]: 8%
Population Healthy Nuclei (%) [3]: 78%
Population Hoechst High Intensity Objects (%) [3]: 7%
Population Membrane Permeable-Phenotype (%) [3]: 0%
Population Mitochondria Different-Phenotype (%) [3]: 44%
Population Mitotic Cells (%) [3]: 61%
Population Normal (%) [3]: 92%
Population Pyknosed Nuclei (%) [3]: 12%
Population Tubulin-Different-Phenotype (%) [3]: 29%
Total Cell Count [3]: 403
Population Apoptotic (%) [4]: 60%
Population Fragmented Nuclei (%) [4]: 6%
Population Healthy Nuclei (%) [4]: 77%
Population Hoechst High Intensity Objects (%) [4]: 15%
Population Mitochondria Different-Phenotype (%) [4]: 60%
Population Mitotic Cells (%) [4]: 39%
Population Normal (%) [4]: 84%
Population Pyknosed Nuclei (%) [4]: 15%
Population Tubulin-Different-Phenotype (%) [4]: 26%
Total Cell Count [4]: 318
Population Apoptotic (%) [5]: 20%
Population Fragmented Nuclei (%) [5]: 9%
Population Healthy Nuclei (%) [5]: 80%
Population Hoechst High Intensity Objects (%) [5]: 2%
Population Membrane Permeable-Phenotype (%) [5]: 0%
Population Mitochondria Different-Phenotype (%) [5]: 33%
Population Mitotic Cells (%) [5]: 79%
Population Normal (%) [5]: 97%
Population Pyknosed Nuclei (%) [5]: 9%
Population Tubulin-Different-Phenotype (%) [5]: 23%
Total Cell Count [5]: 568
Population Apoptotic (%) [6]: 54%
Population Fragmented Nuclei (%) [6]: 7%
Population Hoechst High Intensity Objects (%) [6]: 9%
Population Mitochondria Different-Phenotype (%) [6]: 42%
Population Mitotic Cells (%) [6]: 45%
Population Normal (%) [6]: 90%
Population Pyknosed Nuclei (%) [6]: 11%
Population Tubulin-Different-Phenotype (%) [6]: 16%
Total Cell Count [6]: 398
Population Apoptotic (%) [7]: 40%
Population Fragmented Nuclei (%) [7]: 7%
Population Healthy Nuclei (%) [7]: 79%
Population Hoechst High Intensity Objects (%) [7]: 4%
Population Membrane Permeable-Phenotype (%) [7]: 0%
Population Mitochondria Different-Phenotype (%) [7]: 28%
Population Mitotic Cells (%) [7]: 59%
Population Normal (%) [7]: 95%
Population Pyknosed Nuclei (%) [7]: 13%
Population Tubulin-Different-Phenotype (%) [7]: 25%
Total Cell Count [7]: 526
Population Apoptotic (%) [8]: 59%
Population Fragmented Nuclei (%) [8]: 8%
Population Healthy Nuclei (%) [8]: 81%
Population Hoechst High Intensity Objects (%) [8]: 12%
Population Mitochondria Different-Phenotype (%) [8]: 45%
Population Mitotic Cells (%) [8]: 40%
Population Normal (%) [8]: 87%
Population Pyknosed Nuclei (%) [8]: 9%
Population Tubulin-Different-Phenotype (%) [8]: 19%
Total Cell Count [8]: 387
Population Apoptotic (%) [9]: 21%
Population Fragmented Nuclei (%) [9]: 15%
Population Healthy Nuclei (%) [9]: 78%
Population Hoechst High Intensity Objects (%) [9]: 1%
Population Membrane Permeable-Phenotype (%) [9]: 1%
Population Mitochondria Different-Phenotype (%) [9]: 18%
Population Mitotic Cells (%) [9]: 78%
Population Normal (%) [9]: 98%
Population Pyknosed Nuclei (%) [9]: 6%
Population Tubulin-Different-Phenotype (%) [9]: 10%
Total Cell Count [9]: 908
Population Apoptotic (%) [10]: 38%
Population Fragmented Nuclei (%) [10]: 13%
Population Healthy Nuclei (%) [10]: 79%
Population Hoechst High Intensity Objects (%) [10]: 3%
Population Mitochondria Different-Phenotype (%) [10]: 20%
Population Mitotic Cells (%) [10]: 61%
Population Normal (%) [10]: 96%
Population Tubulin-Different-Phenotype (%) [10]: 12%
Total Cell Count [10]: 570
Population Apoptotic (%) [11]: 37%
Population Fragmented Nuclei (%) [11]: 14%
Population Healthy Nuclei (%) [11]: 78%
Population Hoechst High Intensity Objects (%) [11]: 2%
Population Membrane Permeable-Phenotype (%) [11]: 0%
Population Mitochondria Different-Phenotype (%) [11]: 18%
Population Mitotic Cells (%) [11]: 62%
Population Normal (%) [11]: 97%
Population Pyknosed Nuclei (%) [11]: 7%
Population Tubulin-Different-Phenotype (%) [11]: 11%
Total Cell Count [11]: 751
Population Apoptotic (%) [12]: 33%
Population Fragmented Nuclei (%) [12]: 16%
Population Hoechst High Intensity Objects (%) [12]: 4%
Population Mitochondria Different-Phenotype (%) [12]: 26%
Population Mitotic Cells (%) [12]: 66%
Population Normal (%) [12]: 95%
Population Pyknosed Nuclei (%) [12]: 5%
Total Cell Count [12]: 556

Source: ChEMBL document CHEMBL5058577, “EUbOPEN Chemogenomics Library 2 (Multiplex)” (2022)
